Data reported in ChEMBL document CHEMBL5030531, “Synthetic Glycolipids as Molecular Vaccine Adjuvants: Mechanism of Action in Human Cells and In Vivo Activity” (J Med Chem, 2021).
Calls of active or inactive are those of the source. The rule behind the calls is not given here.

Assays:
Macrophage [1] = experiment: Activation of TRIF dependent pathway in human THP-1 derived macrophages assessed as increase in IRF3 phosphorylation at 10 uM measured up to 3 hrs by immunoblotting analysis; format: tissue-based; settings: time hrs <=3
How it was run: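 Differentiated THP-1 macrophages exposed to compound at 10 μM, alongside S-LPS and R-LPS (100 ng/mL each) and MPLA (1 μg/mL), and collected over a time course. Lysates were immunoblotted for phospho-IRF3 (Ser386) with β-actin as loading control and detected by chemiluminescence.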

Mus musculus [2] = experiment: Immuno-adjuvant activity in C57BL/6 mouse assessed as increase in levels of anti-ova total IgG in sera at 10 ug administered subcutaneously in presence of ovalbumin and measured 21 days post immunization by ELISA; format: functional, organism-based; settings: dose 10.0 µg, time 21.0 day
How it was run: (§1)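 Female C57BL/6 mice (n = 8) given 50 μL s.c. in the flank of 500 μg endotoxin-depleted OVA mixed with 10 μg adjuvant in PBS. Booster on opposite flank day 22; OVA-only control group. Tail-vein sera taken days 21 and 41, serially diluted 1:100–1:12 800 and assayed by ELISA on OVA-coated plates (4 μg/mL). Detection with HRP anti-mouse IgG, TMB, A450.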

[3] = Toxicity in C57BL/6 […] assessed as local response at injection site at 10 ug observed daily for 7 days; settings: mouse, in vivo, 168 h; dose 10 µg, time 7 day
How it was run: (§2)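 Six-week-old female C57BL/6 mice were injected subcutaneously in the flank with 10 μg adjuvant in 50 μL PBS. Mice were monitored and weighed daily for 7 days, with injection-site response and alertness noted. Group size is n = 3 per treatment in the methods and n = 4 in the figure legend.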

Mus musculus [4] = experiment: Immuno-adjuvant activity in C57BL/6 mouse assessed as increase in levels of anti-ova total IgG in sera at 10 ug administered subcutaneously on day 1 and as booster dose on day 22 in presence of ovalbumin and […] by ELISA; format: functional, organism-based; settings: dose 10.0 µg; how it was run: as §1
HEK-Blue hTLR4 = experiment: Activation of AP-1 in LPS-stimulated HEK-Blue hTLR4 cells assessed as increase in release of SEAP reporter protein level incubated for 18 hrs by QUANTI-blue assay; format: cell-based; settings: Homo sapiens, filed as activator
How it was run: (§3)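 HEK-Blue hTLR4 cells (HEK293 with CD14, TLR4, MD-2 and NF-κB/AP-1-driven SEAP) in DMEM/10% FBS, seeded overnight (37 °C, 5% CO2), washed, then exposed to compound 0.1–25 μM in fresh medium for 18 h. SEAP in supernatant read with QUANTI-Blue substrate (0.5–4 h, RT) at OD 630 nm. Normalized to 100 ng/mL S. minnesota smooth LPS; mean percentage of three independent experiments.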

Macrophage [5] = experiment: Activation of TRIF dependent pathway in human THP-1 derived macrophages assessed as increase in IFNbeta mRNA expression measured 2 hrs post treatment by real-time PCR
[6] = target: Nuclear factor NF-kappa-B complex (Homo sapiens) (UniProt Q00653+P19838+Q04206); experiment: Activation of NF-kappaB in LPS-stimulated HEK-Blue hTLR4 cells assessed as increase in release of SEAP reporter protein level incubated for 18 hrs by QUANTI-blue assay; format: cell-based; settings: filed as activator; how it was run: as §3
Nuclear factor NF-kappa-B complex (Homo sapiens), sequence (P19838 whole entry, looked up): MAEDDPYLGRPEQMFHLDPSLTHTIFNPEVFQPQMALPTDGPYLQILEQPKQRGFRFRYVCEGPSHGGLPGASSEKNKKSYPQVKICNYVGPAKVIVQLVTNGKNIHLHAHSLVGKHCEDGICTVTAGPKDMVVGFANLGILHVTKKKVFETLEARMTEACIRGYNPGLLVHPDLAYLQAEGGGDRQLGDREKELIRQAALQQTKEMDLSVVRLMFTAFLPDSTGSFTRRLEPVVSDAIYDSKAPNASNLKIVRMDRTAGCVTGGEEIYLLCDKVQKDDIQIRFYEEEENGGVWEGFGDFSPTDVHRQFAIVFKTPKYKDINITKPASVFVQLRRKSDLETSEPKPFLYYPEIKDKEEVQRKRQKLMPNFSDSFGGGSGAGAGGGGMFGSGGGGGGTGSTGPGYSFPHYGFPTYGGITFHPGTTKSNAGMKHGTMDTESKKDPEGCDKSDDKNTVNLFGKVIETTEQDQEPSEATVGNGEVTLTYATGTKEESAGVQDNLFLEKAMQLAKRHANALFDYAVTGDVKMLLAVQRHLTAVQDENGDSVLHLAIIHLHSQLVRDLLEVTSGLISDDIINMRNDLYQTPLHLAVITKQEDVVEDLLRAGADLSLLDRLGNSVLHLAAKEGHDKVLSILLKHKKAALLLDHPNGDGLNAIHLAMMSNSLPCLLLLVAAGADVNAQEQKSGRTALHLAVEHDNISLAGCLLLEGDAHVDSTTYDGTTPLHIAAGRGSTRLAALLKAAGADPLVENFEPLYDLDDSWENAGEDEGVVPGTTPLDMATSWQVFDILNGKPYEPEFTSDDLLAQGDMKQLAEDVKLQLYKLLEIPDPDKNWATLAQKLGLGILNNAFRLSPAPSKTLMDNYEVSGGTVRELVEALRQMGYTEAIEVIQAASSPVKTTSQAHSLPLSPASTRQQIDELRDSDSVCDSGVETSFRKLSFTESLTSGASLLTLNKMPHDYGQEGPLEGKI
Nuclear factor NF-kappa-B complex (Homo sapiens), sequence (Q00653 whole entry, looked up): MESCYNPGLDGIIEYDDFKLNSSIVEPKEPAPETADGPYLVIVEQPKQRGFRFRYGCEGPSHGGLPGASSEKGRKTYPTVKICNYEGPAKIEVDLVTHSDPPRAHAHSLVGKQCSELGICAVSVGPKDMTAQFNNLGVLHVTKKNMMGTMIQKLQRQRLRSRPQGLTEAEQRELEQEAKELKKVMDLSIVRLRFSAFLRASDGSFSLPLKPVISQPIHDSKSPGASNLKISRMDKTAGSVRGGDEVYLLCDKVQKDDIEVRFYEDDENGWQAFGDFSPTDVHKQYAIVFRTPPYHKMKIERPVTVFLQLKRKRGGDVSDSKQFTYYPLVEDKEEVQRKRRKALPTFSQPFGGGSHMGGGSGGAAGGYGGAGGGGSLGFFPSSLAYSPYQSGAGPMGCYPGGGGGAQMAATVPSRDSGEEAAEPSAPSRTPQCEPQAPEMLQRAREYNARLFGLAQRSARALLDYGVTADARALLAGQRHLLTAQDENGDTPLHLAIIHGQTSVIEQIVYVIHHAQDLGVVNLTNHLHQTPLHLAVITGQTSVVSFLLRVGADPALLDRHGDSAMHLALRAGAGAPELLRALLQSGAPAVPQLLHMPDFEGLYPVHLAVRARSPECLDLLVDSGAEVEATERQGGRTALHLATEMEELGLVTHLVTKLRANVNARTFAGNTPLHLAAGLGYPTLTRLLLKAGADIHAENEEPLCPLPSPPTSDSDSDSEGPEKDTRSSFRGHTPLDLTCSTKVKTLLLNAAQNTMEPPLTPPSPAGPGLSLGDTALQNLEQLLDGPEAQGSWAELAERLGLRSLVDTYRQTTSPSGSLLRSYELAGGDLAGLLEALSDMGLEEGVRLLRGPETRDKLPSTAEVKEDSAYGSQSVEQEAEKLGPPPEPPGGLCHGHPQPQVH
Nuclear factor NF-kappa-B complex (Homo sapiens), sequence (Q04206 whole entry, looked up): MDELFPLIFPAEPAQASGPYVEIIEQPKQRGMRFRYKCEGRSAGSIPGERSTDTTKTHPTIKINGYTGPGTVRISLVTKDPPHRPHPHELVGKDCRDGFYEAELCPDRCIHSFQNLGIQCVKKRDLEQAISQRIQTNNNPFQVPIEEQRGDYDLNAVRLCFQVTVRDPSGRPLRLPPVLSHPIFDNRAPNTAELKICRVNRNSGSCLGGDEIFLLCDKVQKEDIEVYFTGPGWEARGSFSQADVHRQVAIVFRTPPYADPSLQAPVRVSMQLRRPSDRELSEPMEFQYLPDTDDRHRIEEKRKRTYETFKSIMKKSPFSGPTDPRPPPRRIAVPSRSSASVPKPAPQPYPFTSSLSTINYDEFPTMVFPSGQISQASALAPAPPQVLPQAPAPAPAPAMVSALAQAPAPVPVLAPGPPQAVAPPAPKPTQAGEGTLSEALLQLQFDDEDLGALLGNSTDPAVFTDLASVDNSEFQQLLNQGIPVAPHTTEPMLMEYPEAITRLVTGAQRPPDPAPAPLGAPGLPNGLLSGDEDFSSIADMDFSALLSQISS

Macrophage [7] = experiment: Activation of TRIF dependent pathway in human THP-1 derived macrophages assessed as increase in RSAD2 expression measured after 6 hrs; format: tissue-based
How it was run: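 RSAD2 mRNA in differentiated THP-1 macrophages after compound at 10 μM, measured by RT-qPCR (annealing 60 °C) with β-actin housekeeping gene. Expressed as ΔΔCt fold change versus untreated cells; n = 3, Wilcoxon test.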

[8] = target: T1, Toll-like receptor 4/MD-2 (Homo sapiens) (UniProt O00206+Q9Y6Y9); experiment: Binding affinity to NTA sensor chip immobilized recombinant human TLR4/MD2 assessed as association rate constant by surface plasmon resonance analysis; format: protein-complex assay; settings: filed as agonist
How it was run: (§4)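 Recombinant human TLR4/MD2 complex (20 μg/mL in 10 mM sodium acetate pH 4.0) amine-coupled to NTA chip after NiCl2 and EDC/NHS activation, ethanolamine-blocked. Analytes sonicated 15 min and diluted in PBS-P+ with 5% DMSO, injected over the series 4.34–69.50 μM or 5.34–85.50 μM. Regeneration 50 mM NaOH. Kinetics fitted to 1:1 model after solvent correction.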

Macrophage [9] = experiment: Induction of IL-1beta production in human THP-1 derived macrophages assessed as secretion of IL-1beta mature form in supernatant at 20 uM measured up to 18 hrs by ELISA; format: functional, tissue-based; settings: time hrs <=18
How it was run: (§5)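 Differentiated THP-1 macrophages treated with compound at 20 μM (S-LPS, R-LPS 100 ng/mL; MPLA 1 μg/mL) for 3, 6 and 18 h. IL-1β measured by ELISA in both cell lysates and supernatants; n = 3, one-way ANOVA versus untreated.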

Macrophage [10] = experiment: Induction of IL-1beta production in human THP-1 derived macrophages assessed as accumulation of IL-1beta precursor in cell lysates at 20 uM measured up to 18 hrs by ELISA; format: functional, subcellular; settings: time hrs <=18; how it was run: as §5
[11] = Toxicity in C57BL/6 […] assessed as effect on body weight at 10 ug measured daily for 7 days; settings: mouse, in vivo, 168 h; dose 10 µg, time 7 day; how it was run: as §2
[12] = target: Myeloid differentiation primary response protein MyD88 (Homo sapiens) (UniProt Q99836); experiment: Activation of MyD88 dependent pathway in human THP-1 derived macrophages assessed as increase in MAPK p38 phosphorylation at 10 uM measured after 1 hr by immunoblotting analysis; format: tissue-based; settings: Macrophage, filed as activator
Myeloid differentiation primary response protein MyD88 (Homo sapiens), sequence (Q99836 whole entry): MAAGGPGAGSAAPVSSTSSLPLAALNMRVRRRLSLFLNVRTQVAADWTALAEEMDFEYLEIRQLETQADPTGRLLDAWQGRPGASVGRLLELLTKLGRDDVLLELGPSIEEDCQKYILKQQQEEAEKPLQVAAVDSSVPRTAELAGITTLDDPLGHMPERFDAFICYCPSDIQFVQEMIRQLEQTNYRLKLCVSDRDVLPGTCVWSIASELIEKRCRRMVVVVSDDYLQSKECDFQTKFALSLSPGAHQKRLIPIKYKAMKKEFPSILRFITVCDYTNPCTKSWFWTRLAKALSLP
How it was run: (§6)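 PMA-differentiated THP-1 macrophages treated with compound at 10 μM (S-LPS 100 ng/mL, MPLA 1 μg/mL as references) and harvested at set times. RIPA lysates with protease/phosphatase inhibitors separated by SDS-PAGE, transferred to PVDF and probed for phospho-p65 (Ser536) and phospho-p38 (Thr180/Tyr182) with β-actin as loading control. Detection by chemiluminescence, densitometry; representative of at least two experiments.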

[13] = target: T1, Toll-like receptor 4/MD-2 (Homo sapiens); experiment: Binding affinity to NTA sensor chip immobilized recombinant human TLR4/MD2 assessed as dissociation rate kinetics by surface plasmon resonance analysis; format: protein-complex assay; settings: filed as agonist; how it was run: as §4
[14] = target: Toll-like receptor 4 (Homo sapiens) (UniProt O00206); experiment: Antagonist activity at human TLR4 in LPS-stimulated HEK-Blue hTLR4 cells assessed as inhibition of LPS-induced SEAP production at 0.1 to 25 uM incubated for 18 hrs by QUANTI-blue assay; settings: dose 0.1-25 µM
Toll-like receptor 4 (Homo sapiens), sequence (O00206 whole entry): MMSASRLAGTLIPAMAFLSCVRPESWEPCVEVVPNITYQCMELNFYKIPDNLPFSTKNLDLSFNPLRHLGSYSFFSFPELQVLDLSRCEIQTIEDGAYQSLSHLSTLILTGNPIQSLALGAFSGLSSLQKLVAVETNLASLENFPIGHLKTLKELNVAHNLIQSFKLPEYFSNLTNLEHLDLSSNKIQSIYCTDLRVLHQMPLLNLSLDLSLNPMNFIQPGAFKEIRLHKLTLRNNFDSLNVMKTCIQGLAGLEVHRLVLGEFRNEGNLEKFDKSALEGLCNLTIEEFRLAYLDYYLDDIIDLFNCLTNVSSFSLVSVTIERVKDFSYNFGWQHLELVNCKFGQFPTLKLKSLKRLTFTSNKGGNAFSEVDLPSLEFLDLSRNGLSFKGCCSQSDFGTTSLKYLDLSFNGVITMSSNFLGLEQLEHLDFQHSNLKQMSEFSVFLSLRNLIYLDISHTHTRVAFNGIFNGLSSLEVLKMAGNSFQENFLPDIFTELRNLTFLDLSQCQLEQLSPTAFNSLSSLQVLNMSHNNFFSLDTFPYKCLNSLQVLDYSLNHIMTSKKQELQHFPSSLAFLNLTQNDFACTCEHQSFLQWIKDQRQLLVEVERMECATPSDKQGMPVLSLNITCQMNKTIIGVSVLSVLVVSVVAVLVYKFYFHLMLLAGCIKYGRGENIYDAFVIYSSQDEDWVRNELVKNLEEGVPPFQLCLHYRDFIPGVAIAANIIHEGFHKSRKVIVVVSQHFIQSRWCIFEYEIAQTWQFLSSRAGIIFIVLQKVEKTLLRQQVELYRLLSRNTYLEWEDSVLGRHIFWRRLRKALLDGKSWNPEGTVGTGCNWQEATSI

[15] = target: Toll-like receptor 4 (Homo sapiens) (UniProt O00206); experiment: Activation of human TLR4 in IL-1beta stimulated HEK-Blue Null cells assessed as NF-kappaB activation at 0.1 to 25 uM incubated for 18 hrs by QUANTI- blue assay; format: tissue-based; settings: dose 0.1-25 µM
How it was run: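 HEK-Blue Null cells, which carry the SEAP reporter but lack LPS receptors, were given compound (0.1–25 μM) for 18 h. SEAP was read by QUANTI-Blue at OD 630 nm and normalized to 100 ng/mL human IL-1β as positive control. Results are the mean percentage of three independent experiments.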

[16] = target: Myeloid differentiation primary response protein MyD88 (Homo sapiens) (UniProt Q99836); experiment: Activation of MyD88 dependent pathway in human THP-1 derived macrophages assessed as increase in IL-1 beta secretion measured after 18 hrs by ELISA; settings: Macrophage, filed as activator
How it was run: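 THP-1 cells differentiated with PMA 25 ng/mL for 72 h, then rested 24 h in fresh medium before stimulation with compound (range 0.1–1 to 10–25 μM) in RPMI/10% FBS for 18 h. S-LPS and MPLA used as references. TNFα, IL-1β, IL-6 in supernatants quantified by sandwich ELISA at 450 nm (570 nm correction).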

[17] = Toxicity in C57BL/6 […] assessed as state of alertness at 10 ug observed daily for 7 days; settings: mouse, in vivo, 168 h; dose 10 µg, time 7 day; how it was run: as §2
[18] = target: Myeloid differentiation primary response protein MyD88 (Homo sapiens) (UniProt Q99836); experiment: Activation of MyD88 dependent pathway in human THP-1 derived macrophages assessed as increase in NF-kappaB p65 phosphorylation at 10 uM measured after 1 hr by immunoblotting analysis; format: tissue-based; settings: Macrophage, filed as activator; how it was run: as §6
[19] = target: T1, Toll-like receptor 4/MD-2 (Homo sapiens); experiment: Binding affinity to NTA sensor chip immobilized recombinant human TLR4/MD2 assessed as maximum response by surface plasmon resonance analysis; format: protein-complex assay; settings: filed as agonist; how it was run: as §4
[20] = target: Toll-like receptor 2 (Homo sapiens) (UniProt O60603); experiment: Agonist activity human TLR2 in PAM2CSK4 stimulated HEK-Blue hTLR2 cells at 0.1 to 25 uM incubated for 18 hrs by QUANTI-blue assay; format: cell-based; settings: dose 0.1-25 µM
Toll-like receptor 2 (Homo sapiens), sequence (O60603 whole entry): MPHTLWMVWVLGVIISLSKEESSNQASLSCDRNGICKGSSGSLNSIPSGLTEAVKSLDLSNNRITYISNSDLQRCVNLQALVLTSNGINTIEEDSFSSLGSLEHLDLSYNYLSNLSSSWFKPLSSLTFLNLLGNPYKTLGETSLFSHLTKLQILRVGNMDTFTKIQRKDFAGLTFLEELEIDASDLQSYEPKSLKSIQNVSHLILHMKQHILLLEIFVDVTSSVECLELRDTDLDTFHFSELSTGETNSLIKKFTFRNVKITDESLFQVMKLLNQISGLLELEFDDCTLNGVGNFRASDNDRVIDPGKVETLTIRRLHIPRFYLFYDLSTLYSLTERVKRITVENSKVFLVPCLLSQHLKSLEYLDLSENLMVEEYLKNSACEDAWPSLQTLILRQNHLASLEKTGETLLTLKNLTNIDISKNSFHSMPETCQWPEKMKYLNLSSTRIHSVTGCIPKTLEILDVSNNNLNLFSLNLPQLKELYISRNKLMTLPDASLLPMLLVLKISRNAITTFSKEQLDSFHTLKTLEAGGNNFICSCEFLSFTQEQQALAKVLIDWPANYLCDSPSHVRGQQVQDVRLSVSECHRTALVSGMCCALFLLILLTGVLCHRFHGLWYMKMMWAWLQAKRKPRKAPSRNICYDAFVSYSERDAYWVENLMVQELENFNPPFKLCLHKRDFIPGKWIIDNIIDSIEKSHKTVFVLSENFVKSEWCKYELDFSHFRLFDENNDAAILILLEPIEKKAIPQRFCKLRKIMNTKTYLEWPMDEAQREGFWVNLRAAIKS
How it was run: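 HEK-Blue hTLR2 cells exposed 18 h to compound (0.1–25 μM); SEAP in supernatant by QUANTI-Blue at OD 630 nm. Values normalized to PAM2CSK4 (10 ng/mL, 18 h) and expressed as mean percentage of three independent experiments.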

For CCCCCCCCCCCCCC(=O)N[C@H]1[C@@H](OP(=O)([O-])[O-])O[C@H](CO)[C@@H](OC(=O)CCCCCCCCCCCCC)[C@@H]1OC(=O)CCCCCCCCCCCCC.[Na+].[Na+], the Activity (Macrophage [1]) was “inactive”, the Activity (Mus musculus [2]) was “Active” and the Activity [3] was “Non-Toxic”. For the same compound, the Activity (Mus musculus [4]) was “Active”, the Activity (HEK-Blue hTLR4) was “Dose-Dependent Effect” and the Activity (Macrophage [5]) was “inactive”. For the same compound, the Activity [6] was “Dose-Dependent Effect”, the Activity (Macrophage [7]) was “inactive” and the Ka [8] was 3.84 10^3(1/Ms). The Activity (Macrophage [9]) was “inactive”, the Activity (Macrophage [10]) was “Active” and the Activity [11] was “Non-Toxic”. The Activity [12] was “Active”, the Kdiss [13] was 7.09 10^-4/s and the Activity [14] was “inactive”. The Activity [15] was “inactive”, the Activity [16] was “Dose-Dependent Effect” and the Activity [17] was “Non-Toxic”. The Activity [18] was “Active”, the Rmax [19] was 8.15 RU and the Activity [20] was “inactive”.
